Measured values as given in ChEMBL document CHEMBL1122519, “Bispyridinamines: a new class of topical antimicrobial agents as inhibitors of dental plaque” (1984).

Tests used:
Escherichia coli [1] = test: Minimum inhibitory concentration against Escherichia coli (Vogel); assay type: functional
Outline: (§1)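 Serial twofold tube dilution in tryptose phosphate broth. Each compound was prepared as a 1000 μg/mL aqueous stock and diluted in double-strength broth, then 2×10^5 cells were added. Tubes were incubated aerobically at 37 °C for 24 h. The MIC was taken as the lowest concentration with no visible growth.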

Staphylococcus aureus = test: Minimum antimicrobial inhibitory concentration against Staphylococcus aureus; assay type: functional; outline: as §1
Pseudomonas aeruginosa = test: Minimum antimicrobial inhibitory concentration against Pseudomonas aeruginosa MGH-2; assay type: functional; outline: as §1
Escherichia coli [2] = test: Antimicrobial minimum inhibitory concentration against Escherichia coli 100/B22; assay type: functional; outline: as §1
Proteus mirabilis = test: Minimum antimicrobial inhibitory concentration against Proteus mirabilis MGH-1; assay type: functional; outline: as §1
Klebsiella pneumoniae = test: Minimum inhibitory concentration against Klebsiella pneumonia 39645; assay type: functional; outline: as §1
Escherichia coli [3] = test: Antimicrobial minimum inhibitory concentration against Escherichia coli AB1932-1; assay type: functional; outline: as §1
Streptococcus mutans = test: Minimum plaque inhibitory concentration using a standard test organism, Streptococcus mutans OMZ-61; assay type: functional, organism-based
Outline: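 Ceramic hydroxylapatite plates were soaked twice for 1 min each in compound at […] (aqueous), air-dried and rinsed, then hung in sucrose beef-extract medium (pH 7.0) inoculated with late-log S. mutans OMZ-61. Incubation was anaerobic at 37 °C for 24 h, and treatment plus reinoculation were repeated for a second 24 h. Plaque was stained with 1% FD&C Red No. 3 and scored visually. The value is the lowest concentration giving no plaque while medium growth matched control.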

SMILES | MIC (Escherichia coli [1]) [µg/mL] | MIC (Staphylococcus aureus) [µg/mL] | MIC (Pseudomonas aeruginosa) [µg/mL] | MIC (Escherichia coli [2]) [µg/mL] | MIC (Proteus mirabilis) [µg/mL] | MIC (Klebsiella pneumoniae) [µg/mL] | MIC (Escherichia coli [3]) [µg/mL] | Concentration (Streptococcus mutans) [%]
CS(=O)(=O)O.CS(=O)(=O)O.Clc1ccc(N=c2ccn(CCCCCCn3ccc(=Nc4ccc(Cl)cc4)cc3)cc2)cc1 | 15.6 | 3.9 | 500 | 15.6 | 500 | 500 | 3.9 | > 1
Br.Br.c1cn(CCCCCCn2ccc(=NC3CCCCC3)cc2)ccc1=NC1CCCCC1 | > 125 | 15.6 | > 125 | > 125 | > 125 | > 125 | 125 | > 1
CS(=O)(=O)O.CS(=O)(=O)O.Clc1ccc(N=c2ccn(CCCCCCCCn3ccc(=Nc4ccc(Cl)cc4)cc3)cc2)cc1 | 3.1 | 0.4 | 125 | 3.1 | 125 | 31.3 | 1.6 | > 1
Br.Br.CCCCCCCCCCCCN=c1ccn(CCCCCCCCCn2ccc(=NCCCCCCCCCCCC)cc2)cc1 | 62.5 | 7.8 | > 62.5 | 62.5 | 62.5 | > 62.5 | > 62.5 | 0.1
Br.Br.CCCCCCCCCCN=c1ccn(CCCCCCCCCCCCn2ccc(=NCCCCCCCCCC)cc2)cc1 | 7.8 | 2 | 15.6 | 15.6 | 15.6 | 31.3 | 31.3 | 0.1
Br.Br.CCCCCCN=c1ccn(CCCCCCCCCCn2ccc(=NCCCCCC)cc2)cc1 | 2 | 0.2 | 31.3 | 2 | 31.3 | 3.9 | 1 | > 1
Br.Br.CCCCC(CC)CN=c1ccn(CCCCCCCCn2ccc(=NCC(CC)CCCC)cc2)cc1 (centres undefined) | 3.9 | 0.3 | 125 | 2 | 125 | 7.8 | 1 | 0.004
Br.Br.CCCCCCCCCCN=c1ccn(CCCCCCCCCn2ccc(=NCCCCCCCCCC)cc2)cc1 | 2 | 1 | 7.8 | 3.9 | 7.8 | 15.6 | 7.8 | 0.01
Br.Br.c1cn(CCCCCCCCn2ccc(=NC3CCCCC3)cc2)ccc1=NC1CCCCC1 | 62.5 | 3.9 | 250 | 62.5 | > 125 | > 125 | 31.3 | > 1
CS(=O)(=O)O.CS(=O)(=O)O.Clc1ccc(N=c2ccn(CCCCCCCCCCn3ccc(=Nc4ccc(Cl)cc4)cc3)cc2)cc1 | 1.6 | 0.4 | 62.5 | 1.6 | > 125 | 3.1 | 0.8 | > 1
Br.Br.CCCCCCN=c1ccn(CCCCCCCCn2ccc(=NCCCCCC)cc2)cc1 | 3.9 | 0.2 | 125 | 3.9 | > 250 | 7.8 | 2 | > 1
Br.Br.CCCCCCCCCCCCN=c1ccn(CCCCCCCn2ccc(=NCCCCCCCCCCCC)cc2)cc1 | 62.5 | 3.9 | 62.5 | 62.5 | 62.5 | > 62.5 | 62.5 | 0.1
Br.Br.Clc1ccc(N=c2ccn(CCCCCn3ccc(=Nc4ccc(Cl)cc4)cc3)cc2)cc1 | 125 | 7.8 | > 125 | 125 | > 125 | > 125 | 31.3 | > 1
Br.Br.CCCCCCN=c1ccn(CCCCCn2ccc(=NCCCCCC)cc2)cc1 | 125 | 2 | > 125 | 62.5 | > 250 | > 125 | 31.3 | 
Br.Br.CCCCCCN=c1ccn(CCCCn2ccc(=NCCCCCC)cc2)cc1 | 125 | 7.8 | > 250 | 125 | > 125 | > 125 | 62.5 | 
Br.Br.Fc1ccc(N=c2ccn(CCCCCCCCn3ccc(=Nc4ccc(F)cc4)cc3)cc2)cc1 | 15.6 | 2 | > 62.5 | 15.6 | > 125 | > 62.5 | 7.8 | > 1
Br.Br.CCCCCCCCCCCCN=c1ccn(CCCCCCCCn2ccc(=NCCCCCCCCCCCC)cc2)cc1 | 31.3 | 7.8 | > 62.5 | > 62.5 | 62.5 | > 62.5 | 62.5 | 0.1
Br.Br.CCCCC(CC)CN=c1ccn(CCCCn2ccc(=NCC(CC)CCCC)cc2)cc1 (centres undefined) | 62.5 | 1 | 125 | 31.3 | > 125 | > 125 | 7.8 | > 1
Br.Br.CCCCCCN=c1ccn(CCCCCCn2ccc(=NCCCCCC)cc2)cc1 | 31.3 | 0.5 | > 125 | 7.8 | > 250 | 125 | 7.8 | 1
Br.Br.CCCCCCN=c1ccn(CCCCCCCn2ccc(=NCCCCCC)cc2)cc1 | 15.6 | 0.4 | > 125 | 7.8 | > 125 | 15.6 | 7.8 | > 1
Br.Br.N=c1ccn(CCCCCCCCCn2ccc(=N)cc2)cc1 | 250 | 31.3 | > 500 |  | > 500 | 500 |  | > 1
CS(=O)(=O)O.CS(=O)(=O)O.Clc1ccc(N=c2ccn(CCCCn3ccc(=Nc4ccc(Cl)cc4)cc3)cc2)cc1 | 15.6 | 7.8 | > 125 | 15.6 | > 250 | > 250 | 7.8 | > 1
CCCCCCCCN=c1ccn(CCCCCCCCCn2ccc(=NCCCCCCCC)cc2)cc1.Cl.Cl | 1 | 1 | 3.9 | 1 | 15.6 | 2 | 1 | 0.003
Br.Br.c1cn(CCCCCCCn2ccc(=NC3CCCCC3)cc2)ccc1=NC1CCCCC1 | > 125 | 7.8 | 125 | > 125 | > 125 | > 125 | 125 | > 1
Br.Br.N=c1ccn(CCCCCCCCCCCCn2ccc(=N)cc2)cc1 | > 62.5 | 2 | > 62.5 |  | > 125 | > 62.5 |  | > 1
